CXCR6 inh = CXCR6 receptor inhibitors, primary screen, cell-based, beta-arrestin, luminescence, CHO-K1 PathHunter, 1536-well. inhibition, % at 20 µM. 0.36% of 360,000 active. C-X-C chemokine receptor type 6 (Homo sapiens), O00574. AID 602244, 2012; in the data active = inhibition above about 34%, passing the limit was not always enough;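 note: antagonist mode with CXCL16 agonist at 10 nM final; 0% = 10 nM CXCL16 with DMSO and 100% = unstimulated wells without agonist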
CCR6 antag = CCR6 receptor antagonists, primary screen, cell-based, CHO-K1, luminescence, beta-arrestin, uHTS | CHO-K1 CCR6 PathHunter beta-arrestin, CCL20-stimulated | 0.49% of 340,000 active | C-C chemokine receptor type 6 (Homo sapiens), P51684 | inhibition, % at 20 µM;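 active = compounds whose inhibition of the agonist-driven luminescence signal at 20 µM reaches about 50%, limit read from the data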;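 note: cells stimulated with CCL20 at 14 nM final; plate controls were DMSO with CCL20 for no effect and DMSO without agonist for full effect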
Target sequence (P51684 whole entry, looked up): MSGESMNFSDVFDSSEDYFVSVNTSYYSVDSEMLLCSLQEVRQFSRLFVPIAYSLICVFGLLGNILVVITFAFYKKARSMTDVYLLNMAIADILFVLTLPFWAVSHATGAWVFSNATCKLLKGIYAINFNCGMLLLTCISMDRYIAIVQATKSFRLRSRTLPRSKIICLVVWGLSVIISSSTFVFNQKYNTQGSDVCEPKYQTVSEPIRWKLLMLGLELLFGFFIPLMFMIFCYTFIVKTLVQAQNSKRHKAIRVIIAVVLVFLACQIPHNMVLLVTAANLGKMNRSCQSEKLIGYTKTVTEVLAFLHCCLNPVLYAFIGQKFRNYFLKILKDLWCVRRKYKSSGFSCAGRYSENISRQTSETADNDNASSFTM
EBI2 antag = EBI2 receptor antagonists, beta-arrestin recruitment, primary screen, cell-based, luminescence, 7a,25-OHC stimulation, uHTS. G-protein coupled receptor 183 (Homo sapiens), P32249. 7a,25-OHC stimulated. inhibition, % at 5 µM. 0.81% of 360,000 active; in the data active = inhibition above about 38%;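 note: enzyme fragment complementation signal reports receptor beta-arrestin coupling in cells; 0% = agonist plus DMSO wells and 100% = wells without agonist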
APJ antag = antagonists of human apelin receptor APJ, primary screen, CHO-K1 cells, beta-arrestin complementation, luminescence; 0.32% of 330,000 active; inhibition, % at 20 µM; P35414;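 active = inhibition above about 40% at 20 µM, limit read from the data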;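 note: cells challenged with 10 nM apelin-13 agonist together with compound; plate controls were apelin-13 plus DMSO wells for no effect and DMSO wells lacking apelin-13 for full effect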
APJ ag = agonists of human apelin receptor APJ, primary screen, CHO-K1 cells, PathHunter beta-arrestin, luminescence | P35414 | 0% DMSO wells, 100% apelin | activation, % at 20 µM | 0.11% of 330,000 active | AID 2520, 2010;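 active = activation more than six SD over the plate average, tested at 20 µM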;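 note: 0% = DMSO alone and 100% = apelin-13 at 10 nM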
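Assay system – PathHunter CHO-K1 APJ (AGTRL-1) beta-arrestin reporter cells · Compound – one dose, 20 µM compound, 1% DMSO · Timing – compound 90 min 25 °C, reagent 1 h · Measured by – luminescence from split beta-galactosidase complementation, Galacton Star/Emerald II substrate · Measure – beta-arrestin recruitment to APJ as agonist activity, luminescent signal · Benchmarks – DMSO vs Apelin-13 10 nM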
H9c2 TAG inh = inhibitors of triacylglycerol accumulation, primary screen, cell-based, uHTS, fluorescence, H9c2; H9c2 cells, Nile Red lipid (TAG) fluorescence; cells loaded with 200 µM oleic acid; inhibition, % at 12.5 µM; 0.66% of 230,000 active; AID 651582, 2012;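 active = pattern-corrected inhibition of lipid staining of at least 50% with the nuclear-stain viability signal not falling by more than 50%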;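 note: 0% = DMSO wells and 100% = triacsin C control wells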
EBI2 conf = EBI2 antagonist hit retest, beta-arrestin, confirmation, cell-based, single concentration, luminescence, 7a,25-OHC stimulation; shares compounds with EBI2 antag; 7a,25-OHC antagonism; 29% of 2,400 active; inhibition, % at 5 µM;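 active = inhibition of at least 50%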
EBI2 agonist = EBI2 agonist activity of antagonist hits, confirmation, counter-screen for EBI2 antagonist project, cell-based, single concentration, agonist mode, luminescence | shares compounds with EBI2 antag | EBI2-expressing cells, 60 min; 0% vehicle, 100% 7α,25-dihydroxycholesterol control | activation, % at 5 µM | 2,400 tested, under 10 active;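 active = activation of at least 50%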
bGal counter = E. coli beta-galactosidase enzyme inhibition, confirmation, counter-screen for EBI2 antagonist project, biochemical, luminescence, single concentration | inhibition, % at 5 µM | AID 652176, 2013 | 1% of 2,400 active | shares compounds with EBI2 antag | purified beta-galactosidase, luminescent Galacton Star, 15 min;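 active = replicate-average signal at least 3 plate SD below neutral wells, shown as high inhibition, flagging enzyme-inhibiting false positives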;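 note: 0% = DMSO wells with enzyme and 100% = wells lacking enzyme; higher means stronger loss of beta-gal luminescence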
* hit, by the source's call; / = no result shown. This is a sample that favours compounds with a hit; in the whole collection about 1.9% have one here.

SMILES	CXCR6 inh	CCR6 antag	EBI2 antag	APJ antag	APJ ag	H9c2 TAG inh	EBI2 conf	EBI2 agonist	bGal counter
CCOc1ccc(CCN2C(=O)C(=O)N([C@@H](Cc3ccccc3)CN3CCC[C@H]3CN3C(=O)C(=O)NC[C@@H]3Cc3ccccc3)C[C@@H]2Cc2ccccc2)cc1	9	/	1	/	/	/	/	/	/
COc1ccc(-n2nnc3c(SCC(=O)N4CCCc5ccccc54)ncnc32)cc1	-1	11	42*	-3	-3	6	4	1	6
O=C(O)c1cc([N+](=O)[O-])ccc1N1CCCCC1	9	13	-2	1	-4	/	/	/	/
Cc1cc(Oc2cccc3c2S(=O)(=O)N(C2CCCC2)CC(COCc2ccccc2)O3)cc(C)c1C (centres undefined)	9	9	19	/	/	16	/	/	/
Cc1cccc(NC(=O)c2cc(-c3ccc(C)c(C)c3O)n[nH]2)c1	-10	9	2	11	-4	/	/	/	/
CC(C)OCCCNC(=O)c1c(N)n(/N=C/c2ccccn2)c2nc3ccccc3nc12	-1	-27	48*	0	-5	45	21	0	-9
CC(=O)c1ccc(NC(=O)/C=C/c2ccc(C)cc2)cc1	1	1	54*	-15	2	2	30	2	3
CC(C)Cn1c(=O)c2c(nc3n2CC(C)CN3Cc2ccccc2)n(C)c1=O (centres undefined)	12	31	7	18	1	/	/	/	/
O=C(OCc1ccccc1)N1CCN(C(c2ccnc3ccccc23)c2nnnn2-c2ccc3c(c2)OCCO3)CC1 (centres undefined)	18	/	60*	/	/	/	27	3	9
COC(=O)c1cc(C(=O)NCC2CCCCC2)cc([N+](=O)[O-])c1	-24	12	-7	1	0	/	/	/	/
COc1cc2c(cc1NC(=S)NC(=O)/C=C/c1ccco1)oc1ccccc12	-3	10	55*	13	-5	/	51*	-2	-16
CC(OC(=O)CNC(=O)c1ccc2ccccc2c1)C(=O)N(C)C1CCCCC1 (centres undefined)	11	14	50*	17	-5	-7	25	-1	-10
CC(C)Cn1c(N2CCN(CC(=O)Nc3ccc(Cl)cc3)CC2)nc2ccccc21	6	19	74*	-8	0	-15	40	2	4
O=C1OCC(CO)(CO)N=C1NNc1ccccc1[N+](=O)[O-]	-4	4	8	-3	-5	6	/	/	/
Cc1occc1-c1nnc(SCC(=O)NCCc2ccccc2)n1C(C)c1ccccc1 (centres undefined)	6	12	51*	-9	2	6	27	-2	-11
C[C@H]1CN=C(N(C)C)N1CC1CCC(C(C)(C)C)CC1 (some centres undefined)	0	5	-4	18	4	-16	/	/	/
CN1CCN(NC(=O)/C=C/c2cccc(Cl)c2)CC1	-5	6	3	10	-1	3	/	/	/
Cc1cc(OCc2cc(C(=O)N(Cc3nccn3C)C(C)C)no2)cc(C)c1Cl	-3	14	2	12	-3	/	/	/	/
O=C(c1ccc(F)cc1)C1CCN(C(=S)NCC2CCCO2)CC1 (centres undefined)	-7	0	51*	-2	-3	1	16	-1	-9
CC(C)C[C@H]1CN(CCCC[C@H]2CNC(=O)C(=O)N2CC2CCCCC2)C(=O)C(=O)N1Cc1ccccc1	-2	/	-3	/	/	/	/	/	/
COc1ccc(/C=C/C(=O)NC(=S)Nc2cc3oc4ccccc4c3cc2OC)cc1	8	15	65*	1	-3	/	45	1	2
Cc1ccc(C2CCN(C(=O)Nc3ccc(F)cc3)C2)cc1 (centres undefined)	9	7	71*	-4	-2	-12	54*	2	-2
Cc1ccc(NC(=O)COc2cccc(Oc3ccccc3)c2)cc1S(=O)(=O)N1CCOCC1	3	9	13	-16	1	-10	/	/	/
O=c1[nH][nH]c2c1[C@H](CCc1cccc(Cl)c1)O[C@H](C1CCCC1)C2	-5	/	12	/	/	/	/	/	/
O=C(CSc1ccc(Cl)cc1)N1CCN(c2ncc(C(F)(F)F)cc2Cl)CC1	-3	22	84*	-7	-4	-20	70*	0	-15
SMILES	CXCR6 inh	CCR6 antag	EBI2 antag	APJ antag	APJ ag	H9c2 TAG inh	EBI2 conf	EBI2 agonist	bGal counter
O=C(COc1ccccc1Cl)Nc1nnc(S(=O)(=O)N2CCCCCC2)s1	2	15	-4	-2	0	2	/	/	/
COc1cccc(CN(C)C(=O)Cc2c[nH]c3ccccc23)c1	-7	4	51*	9	-4	-4	40	-1	-3
Cc1ccc(C(=O)C2CCN(C(=S)NCC3CCCO3)CC2)cc1 (centres undefined)	1	5	16	11	-2	-11	/	/	/
COc1ccc(OCCNC(=O)c2cccc(Oc3ccc(C(F)(F)F)cc3[N+](=O)[O-])c2)cc1	4	19	43*	7	0	/	17	-2	-14
COc1cccc(NC(=O)c2cccc(N3C(=O)C4C5C=CC(C5)C4C3=O)c2)c1 (centres undefined)	-10	5	3	0	2	/	/	/	/
COc1cc(C(=O)Nc2ccc3c(c2)N(C(=O)CN2CCN(C)CC2)c2ccccc2CC3)cc(OC)c1OC	-4	5	-11	-4	2	36	/	/	/
CCOc1ccc(C(=O)n2cc(C(=O)OC)c3ccccc32)cc1	-6	9	-13	-13	-6	/	/	/	/
COc1ccc(C(=O)N2CCN(c3nc(C4CC4)nc4sc(C)c(C)c34)CC2)cc1	6	9	49*	-1	-2	/	19	0	1
COc1cc(C)c(NC(=O)COc2ccc3c(c2)CCC3)cc1OC	-5	7	-9	3	0	-7	/	/	/
Cc1c(NC(=O)c2cccc(NC(=O)Cc3ccc(F)cc3)c2)c(=O)n(-c2ccccc2)n1C	1	-6	-2	9	-5	-17	/	/	/
O=C1C=C(c2ccc3[nH]ccc3c2)C[C@@H](c2ccc(Cl)cc2)C1	3	20	64*	1	-1	-10	34	0	4

From PubChem
